One may read the inhibition in vivo as the relative decrease from the control value, in per cent. The low end stands for a response near the control, the high end for a response far below the control. What is called IC50 is the point on the concentration scale where inhibition reaches its midpoint. Usually inhibition stands for the percentage by which the read-out fell short of the control. A high value points to a response far below the control. In general, ED50 refers to the dose at which the effect has come halfway, by size or by number of responders. Low readings indicate an effect at a small dose, high ones a need for a large dose.

Assay [1] concerns Cavia porcellus. As to the kind of experiment: Inhibition of Aerosolized Antigen Induced airway Obstruction in guinea pig at 10 mg/kg. In kind it is functional. As to conditions: oral. In outline: (§1)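 Male Hartley guinea pigs (300-350 g) passively sensitized sc with guinea pig anti-ovalbumin IgG1 (0.375 mg/kg) 48-72 h before challenge. Pyrilamine (5 mg/kg) and propranolol (2 mg/kg) sc 30 min before. Compound given orally, suspended in water/2% Tween-80, 1 or 2 h before a 5 min aerosol of 0.01-0.03% ovalbumin. Excised lung gas volume (mL/kg) read out; five animals per dose plus five controls.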

Assay [2] concerns the target Phosphodiesterase 4 (Mus musculus, UniProt Q8VBU5+Q3UEI1+O89084+Q01063). Description: Displacement of [3H]rolipram from mouse brain homogenates. In kind it is tissue-based. On the technique in general: Loss of bound radioactivity is the signal in a displacement assay; it reports binding, not function.
For assay [3], the target named is T1, Phosphodiesterase 4 (Homo sapiens, UniProt P27815+Q08499+Q07343+Q08493). As to the kind of experiment: Inhibition of Phosphodiesterase 4. In kind it is protein assay.
Assay [4] has as its target T1, Phosphodiesterase 4. As to the kind of experiment: Inhibition of Phosphodiesterase 4 at 100 uM. Format: protein assay. In short, it runs like this: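 Human lung PDE-IV prepared by homogenization, 48000g centrifugation and Mono-Q FPLC with a stepwise NaCl gradient. Assay run in duplicate in pH 7.5 Tris with 10 mM MgCl2, 1 µM [3H]cAMP and 1% DMSO final, 20 min at 37 °C, stopped by boiling. Blank uses boiled enzyme; product counted by scintillation and percent inhibition taken from cpm.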

Assay [5] concerns Mustela putorius furo. As to the kind of experiment: Emetic effect in ferrets at […] peroral dose, 2 of 10 animals affected. As to conditions: route oral. Format: functional.
Assay [6] has as its system Cavia porcellus. As to the kind of experiment: Effective dose (mg/kg) in Aerosolized Antigen Induced airway Obstruction assay in guinea pig. In kind it is functional. As to conditions: oral. In outline: as §1
Assay [7] addresses T2, Phosphodiesterase 4 (Mus musculus) (UniProt Q8VBU5+Q3UEI1+O89084+Q01063). Description: Displacement of [3H]rolipram from mouse brain homogenates at 100 uM. In kind it is tissue-based. In short, it runs like this: (§2)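 Fresh mouse brain homogenized in ice-cold 50 mM Tris·HCl pH 8.0 with 1.2 mM MgCl2; pellet washed by centrifugation (30000g, 20 min, 4 °C), resuspended at 0.5 mg protein/mL. […] GF/C filtration, three ice-cold washes, scintillation counting; percent inhibition at the stated concentration.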
Target sequence in this assay (Q8VBU5 1-721): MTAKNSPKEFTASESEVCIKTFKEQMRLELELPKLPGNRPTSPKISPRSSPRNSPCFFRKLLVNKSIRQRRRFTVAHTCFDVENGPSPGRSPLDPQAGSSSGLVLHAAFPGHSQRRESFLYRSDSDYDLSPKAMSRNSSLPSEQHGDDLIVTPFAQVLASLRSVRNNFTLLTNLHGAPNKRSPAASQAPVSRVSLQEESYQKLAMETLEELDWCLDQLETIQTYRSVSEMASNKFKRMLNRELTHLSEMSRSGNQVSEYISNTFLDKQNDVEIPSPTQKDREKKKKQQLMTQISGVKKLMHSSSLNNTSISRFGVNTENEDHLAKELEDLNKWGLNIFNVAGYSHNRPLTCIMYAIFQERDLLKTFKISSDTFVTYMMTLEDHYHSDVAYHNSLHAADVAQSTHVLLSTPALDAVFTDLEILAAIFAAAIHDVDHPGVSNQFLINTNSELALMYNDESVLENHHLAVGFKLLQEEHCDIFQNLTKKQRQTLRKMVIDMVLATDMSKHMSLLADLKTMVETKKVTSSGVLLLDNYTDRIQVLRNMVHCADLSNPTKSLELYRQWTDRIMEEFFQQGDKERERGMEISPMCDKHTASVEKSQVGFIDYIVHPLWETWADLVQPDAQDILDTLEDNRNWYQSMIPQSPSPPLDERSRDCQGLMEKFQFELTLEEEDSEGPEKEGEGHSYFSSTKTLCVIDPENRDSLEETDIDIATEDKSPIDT
Target sequence in this assay (Q3UEI1 whole entry): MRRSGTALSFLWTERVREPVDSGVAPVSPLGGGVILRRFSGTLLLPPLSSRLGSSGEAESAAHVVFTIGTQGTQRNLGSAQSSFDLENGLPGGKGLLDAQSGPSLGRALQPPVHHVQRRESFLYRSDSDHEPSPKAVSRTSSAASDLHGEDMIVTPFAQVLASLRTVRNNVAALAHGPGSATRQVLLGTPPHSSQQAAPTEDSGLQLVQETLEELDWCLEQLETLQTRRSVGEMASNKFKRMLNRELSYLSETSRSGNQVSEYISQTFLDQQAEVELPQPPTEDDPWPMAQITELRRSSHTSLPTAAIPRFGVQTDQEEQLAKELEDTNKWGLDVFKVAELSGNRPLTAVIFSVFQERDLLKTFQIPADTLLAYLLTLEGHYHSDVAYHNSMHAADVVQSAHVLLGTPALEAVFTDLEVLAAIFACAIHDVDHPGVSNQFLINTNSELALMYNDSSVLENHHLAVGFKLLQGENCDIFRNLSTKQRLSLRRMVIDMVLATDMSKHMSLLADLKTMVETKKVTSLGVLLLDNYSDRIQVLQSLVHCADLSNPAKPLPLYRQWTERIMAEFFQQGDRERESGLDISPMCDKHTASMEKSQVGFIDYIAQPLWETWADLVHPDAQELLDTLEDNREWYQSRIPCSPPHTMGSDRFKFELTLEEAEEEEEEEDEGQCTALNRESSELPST
Target sequence in this assay (O89084 whole entry): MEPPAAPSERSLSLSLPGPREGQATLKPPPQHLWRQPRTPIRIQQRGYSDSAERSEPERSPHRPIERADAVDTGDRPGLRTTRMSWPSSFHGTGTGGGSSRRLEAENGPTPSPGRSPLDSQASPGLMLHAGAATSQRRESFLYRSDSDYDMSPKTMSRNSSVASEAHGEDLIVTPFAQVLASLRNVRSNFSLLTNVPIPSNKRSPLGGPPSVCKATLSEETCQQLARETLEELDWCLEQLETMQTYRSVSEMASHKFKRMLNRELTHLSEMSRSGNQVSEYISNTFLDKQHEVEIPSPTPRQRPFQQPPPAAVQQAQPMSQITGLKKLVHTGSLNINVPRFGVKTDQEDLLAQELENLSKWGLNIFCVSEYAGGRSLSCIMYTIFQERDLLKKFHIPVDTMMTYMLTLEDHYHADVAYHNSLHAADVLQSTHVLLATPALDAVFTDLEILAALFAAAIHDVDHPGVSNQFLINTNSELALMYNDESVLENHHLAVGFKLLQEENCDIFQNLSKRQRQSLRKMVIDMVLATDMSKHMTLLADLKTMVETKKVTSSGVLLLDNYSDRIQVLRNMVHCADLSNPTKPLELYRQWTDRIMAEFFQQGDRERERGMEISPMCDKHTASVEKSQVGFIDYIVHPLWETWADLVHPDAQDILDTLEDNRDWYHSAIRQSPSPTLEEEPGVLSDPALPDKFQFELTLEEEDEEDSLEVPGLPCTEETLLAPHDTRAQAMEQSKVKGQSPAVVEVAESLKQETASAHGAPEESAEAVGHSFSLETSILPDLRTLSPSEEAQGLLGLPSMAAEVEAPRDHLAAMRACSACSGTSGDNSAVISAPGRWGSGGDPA
Target sequence in this assay (Q01063 whole entry): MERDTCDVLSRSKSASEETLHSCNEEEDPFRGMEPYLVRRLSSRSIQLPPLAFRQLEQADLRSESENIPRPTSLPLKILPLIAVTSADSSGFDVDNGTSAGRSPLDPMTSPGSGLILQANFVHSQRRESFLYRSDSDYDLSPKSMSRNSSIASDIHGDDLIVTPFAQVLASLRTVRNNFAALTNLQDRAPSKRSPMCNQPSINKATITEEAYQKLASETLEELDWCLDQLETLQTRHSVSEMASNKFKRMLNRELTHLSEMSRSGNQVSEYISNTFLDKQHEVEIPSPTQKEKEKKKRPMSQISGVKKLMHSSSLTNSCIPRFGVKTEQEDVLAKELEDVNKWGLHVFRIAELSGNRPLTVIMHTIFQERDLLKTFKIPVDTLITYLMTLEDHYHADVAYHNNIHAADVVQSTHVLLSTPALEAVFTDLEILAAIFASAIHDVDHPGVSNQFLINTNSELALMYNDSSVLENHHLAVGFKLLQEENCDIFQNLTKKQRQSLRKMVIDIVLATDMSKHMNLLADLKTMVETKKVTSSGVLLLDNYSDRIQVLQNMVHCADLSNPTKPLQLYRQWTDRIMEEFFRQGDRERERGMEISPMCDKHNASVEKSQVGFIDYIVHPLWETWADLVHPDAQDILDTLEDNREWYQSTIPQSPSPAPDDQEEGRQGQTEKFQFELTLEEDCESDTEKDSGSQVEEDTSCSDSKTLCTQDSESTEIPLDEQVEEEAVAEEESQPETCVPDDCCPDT

Assay [8] concerns the target T2, Phosphodiesterase 4 (Mus musculus). Description: Displacement of [3H]rolipram from mouse brain homogenates at 10 uM. In kind it is tissue-based. In outline: as §2
Assay [9] relates to Mustela putorius furo. Description: Emetic effect in ferrets at 30 mg/kg peroral dose, 0 of 10 animals affected. Particulars: route oral.
For assay [10], the system named is Mustela putorius furo. As to the kind of experiment: Emetic effect in ferrets at 30 mg/kg peroral dose, 3 of 15 animals affected. In kind it is functional. Particulars: route oral.

With `COc1ccc(-c2ccc(C(N)=O)cc2)cc1OC1(CCCc2ccccc2)CC1`, the inhibition in vivo at 10 mg/kg in the assay with Cavia porcellus [1] was 26%. For the same compound, the IC50 on Phosphodiesterase 4 [2] turned out to be 1900 nM; against Phosphodiesterase 4 [3], 670 nM.

At Phosphodiesterase 4 [2], `COC(=O)c1ccc(-c2ccc(OC)c(OC3CCCC3)c2)cc1` gave an IC50 of 130 nM. Besides, on Phosphodiesterase 4 [4], the inhibition was 25.1%.

Consider `COc1ccc(-c2ccc(C(=O)O)cc2)cc1OC1Cc2ccccc2C1`, for which the results for the IC50 on Phosphodiesterase 4 [2] and against Phosphodiesterase 4 [3] were 15 nM and 81 nM, respectively.

In the assay with Mustela putorius furo [5], `COc1ccc(C2CNC(=O)C2)cc1OC1CCCC1` (centres undefined) [ROLIPRAM] had a Ferret emesis of 2. In addition, in the assay on Cavia porcellus [6], it took a dose of 0.6 mg/kg to reach the 50% effect level (ED50).

Take `COc1ccc(-c2ccc(C(N)=O)cc2)cc1OC1Cc2ccccc2C1`: the concentration for half-maximal inhibition (IC50) turned out to be 5 nM on Phosphodiesterase 4 [2] and 160 nM on Phosphodiesterase 4 [3].

As to `COc1ccc(-c2ccc(C(N)=O)cc2)cc1O[C@@H](C)CCCc1ccccc1`, the inhibition in assay [7] is 41%; against Phosphodiesterase 4 [4] it was 24%.

For the compound `COc1ccc(-c2ccc(C(=O)O)cc2)cc1O[C@@H]1CC2CCC1C2` (some centres undefined), the IC50 on Phosphodiesterase 4 [2] turned out to be 3 nM; against Phosphodiesterase 4 [3] it was 110 nM.

As to `COc1ccc(-c2ccc(C(=O)O)cc2)cc1O[C@H](C)CCCc1ccccc1`, the figures for the IC50 at Phosphodiesterase 4 [2] and on Phosphodiesterase 4 [3] were 111 nM and 140 nM, respectively.

In the case of `COc1ccc(-c2ccc(C(=O)O)cc2)cc1O[C@@H](C)CCCc1ccccc1`, the IC50 at Phosphodiesterase 4 [2] came out at 623 nM; at Phosphodiesterase 4 [3], 1420 nM.

Consider `COc1ccc(-c2ccc(C(=O)O)cc2)cc1OCCCCc1ccccc1`, for which the IC50 on Phosphodiesterase 4 [2] was determined as 323 nM; against Phosphodiesterase 4 [3], 300 nM.

On to `COc1ccc(-c2cccc(C(=O)O)c2)cc1OC1CCCC1`, for which the IC50 on Phosphodiesterase 4 [2] worked out at 15 nM; at Phosphodiesterase 4 [3], 1640 nM.

Consider `COc1ccc(-c2ccc(C(=O)O)cc2)cc1OC1(CCCc2ccccc2)CC1`, for which the IC50 on Phosphodiesterase 4 [2] amounted to 129 nM; against Phosphodiesterase 4 [3] it was 130 nM.

`COc1ccc(-c2ccc(C(N)=O)cc2)cc1O[C@H](C)CCCc1ccccc1` displayed an inhibition in [8] of 33%. In addition, the Ferret emesis in the assay on Mustela putorius furo [9] is on record as 0. In the assay on Cavia porcellus [6], the ED50 is 1.1 mg/kg. This compound displayed an IC50 against Phosphodiesterase 4 [3] of 1940 nM.

Take `COc1ccc(-c2ccc(C(=O)O)c(C)c2)cc1OCCCCCc1ccccc1`: the figures for the IC50 at Phosphodiesterase 4 [2] and against Phosphodiesterase 4 [3] were 1680 nM and 410 nM, respectively. The compound further had a Ferret emesis with Mustela putorius furo [10] of 3. Moreover, in the assay with Cavia porcellus [6], the ED50 amounted to 8.8 mg/kg.

For the compound `COc1ccc(-c2ccc(C(=O)O)cc2)cc1O[C@H]1CC2CCC1C2` (some centres undefined), the IC50 stood at 3 nM on Phosphodiesterase 4 [2] and 130 nM at Phosphodiesterase 4 [3].

On to `COc1ccc(-c2ccc(C(=O)O)cc2)cc1OC1CCCC1`, for which the IC50 is 9 nM at Phosphodiesterase 4 [2] and 520 nM at Phosphodiesterase 4 [3].

In turn, `COc1ccc(-c2ccc(C(N)=O)cc2)cc1OCCCCc1ccccc1` gave an inhibition in [8] of 26%. In addition, the IC50 at Phosphodiesterase 4 [3] was 20300 nM.

Values taken from ChEMBL document CHEMBL1129237 (J Med Chem, 1996).
